The IC50 is the concentration needed to halve the response being measured.

The text below walks through data of ChEMBL document CHEMBL1143720, “Vasorelaxant activity of diterpenes from Croton zambesicus and synthetic trachylobanes and their structure-activity relationships” (J Nat Prod, 2007).

Structures are written as SMILES.

The subject of one test is HeLa. Nature of the test: Cytotoxicity against human HeLa cells by MTT method. It is filed as cell-based. The gist of the method:
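HeLa human cervix carcinoma cells; viability by MTT colorimetric assay. Absorbance expressed as percent of control, with camptothecin as positive control. IC50 given as mean ± SEM.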
In general terms: Tetrazolium assays rely on reduction of a dye to a coloured formazan, in cell work by metabolically active cells.

For test [1], the system named is Aorta. Nature of the test: Vasorelaxant activity against KCl-induced contraction in Wistar rat aorta at 10 ug/ml. It is filed as functional. Also on record: scale not given: the % may be the effect or the level left. The gist of the method:
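Rat aortic rings at 37 °C, gassed with 95% O2/5% CO2 and equilibrated 60 min; first contraction with 100 mM KCl depolarizing solution. After washing, rings were preincubated 30 min with compound at 10 µg/mL (max 3 µg/mL if poorly soluble; DMSO ≤0.1% in bath) and KCl contraction repeated. Inhibition versus the control contraction after 40 min incubation; mean ± SEM of n.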

Test [2] has as its system Aorta. In words: Vasorelaxant activity against KCl-induced contraction in Wistar rat aorta. Type of test: functional, tissue-based. In a few lines: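 Endothelium-intact aortic rings in physiological solution at 37 °C, gassed with 95% O2/5% CO2 and equilibrated 60 min. Compound added cumulatively (10^-6 to 10^-4 M; 0.3–3 or 0.3–10 µg/mL by solubility) on the plateau of 100 mM KCl depolarizing contraction. Response taken as % of initial KCl contraction. IC50 from sigmoidal fit, 95% CI, 3–6 determinations.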

As to `CC1(C)CCC[C@]2(C)[C@@H]1CC[C@@]13C(=O)C4[C@H](C[C@@H]21)[C@]4(C)[C@H]3O`, the IC50 was found to be 138 µM in the test with HeLa and 4.65 µM with Aorta [2]. Moreover, the Activity in the test with Aorta [1] was determined as 17.9%.
Take `CC1(C)CCC[C@]2(C)[C@@H]1CC[C@@]13[C@H](O)C4[C@H](C[C@@H]21)[C@]4(C)[C@H]3O`: in the test with HeLa, the IC50 is more than 150 µM. The Activity in the test with Aorta [1] came out at 73.4%.
In the same order, the values of `CC1(C)C(=O)CC[C@]2(C)[C@@H]1CC[C@@]13C(=O)C4[C@H](C[C@H]12)[C@]4(C)C3=O` are more than 150 µM and 84.4%.
For the molecule `CC1(C)CCC[C@]2(C)[C@@H]1CC[C@@]13[C@H](O)C[C@](C)(CC[C@@H]21)[C@H]3O`, the IC50 with HeLa was more than 150 µM. The same molecule displayed an Activity with Aorta [1] of 52.2%.
`C=C1[C@H]2CC[C@@]34C(=O)C5[C@H](C[C@H]3[C@]2(C)CC[C@@H]1Br)[C@]5(C)C4=O`: in the test with HeLa, the IC50 was more than 150 µM. Also, the Activity in the test with Aorta [1] stood at 65.5%.
`C=C1[C@H]2CC[C@@]34C(=O)C5[C@H](C[C@H]3[C@]2(C)CC[C@@H]1O)[C@]5(C)C4=O` came in with an IC50 in the test with HeLa of more than 150 µM. This molecule also came in with an Activity with Aorta [1] of 83.9%.
The matching figures for `C=C1C[C@]23CC[C@H]4C(C)(C)C(=O)CC[C@]4(C)[C@H]2C[C@@H]1CC3=O`: more than 150 µM and 60.6%.
Take `C[C@@]1(C(O)CO)CC[C@@H]2C(O)(C1)C(O)C[C@H]1[C@@]2(C)CC[C@H](O)[C@]1(C)CO` (some centres not stated): in the test on Aorta [2], the IC50 was more than 80 µM.
Molecule `CC(C)(C)[Si](C)(C)O[C@@]12CC[C@@]3(C)[C@@H](CC[C@]45C(=O)C6[C@@H](C[C@@H]43)[C@@]6(C)C5=O)[C@]1(C)C2` returned an IC50 in the test on HeLa of more than 150 µM.
In the case of `C=C1CCC[C@]2(C)[C@@H]1CC[C@@]13C(=O)C4[C@H](C[C@H]12)[C@]4(C)C3=O`, the IC50 was 128 µM in the test on HeLa and 3.5 µM in the test with Aorta [2]. The Activity in the test on Aorta [1] worked out at 9.2%.
As for `CC1(C)CCC[C@]2(C)[C@H]3CC[C@]4(C)CC(=O)[C@]3(CC[C@@H]12)[C@H]4O`, the IC50 in the test on HeLa was 153 µM. Besides, in the test on Aorta [1], the Activity amounted to 40.7%.
In the same order, the values of `CC1(C)CCC[C@]2(C)[C@H]3C[C@@H]4C5C(=O)[C@]3(CC[C@@H]12)[C@H](I)[C@]54C` are 150 µM and 37.4%.
In the same order, the values of `CC1(C)C(=O)CC[C@@]2(C)[C@H]1CC[C@]13C(=O)C4[C@@H](C[C@@H]12)[C@]4(C)C3=O` are more than 150 µM and 91.4%.
Take `CO[C@]1(C)[C@@H](Br)CC[C@@]2(C)[C@@H]3C[C@H]4C5C(=O)[C@@]3(CC[C@@H]21)C(=O)[C@]54C`: the figures for the IC50 in the test with HeLa and with Aorta [2] were more than 150 µM and 12.3 µM, respectively. This molecule gave an Activity in the test on Aorta [1] of 33%.
`CC1(C)C(=O)CC[C@]2(C)[C@H]3C[C@@H]4C5C(=O)[C@]3(CC[C@@H]12)[C@@H](O)[C@]54C`: the IC50 in the test on HeLa is more than 150 µM. Moreover, the Activity in the test on Aorta [1] amounted to 90%.
In the same order, the values of `C[C@@]12CCC(=O)[C@](C)(CBr)[C@H]1CC[C@@]13C(=O)C4[C@H](C[C@H]12)[C@]4(C)C3=O` are more than 150 µM and 71.8%.
For `C[C@@]12CC[C@H](O)[C@](C)(CO)[C@H]1CC[C@@]13CC4[C@H](C[C@H]12)[C@]4(C)C3`, the IC50 in the test on HeLa is 64 µM; with Aorta [2] it was more than 80 µM.
`CC1(C)C(=O)CC[C@]2(C)[C@@H]1CC[C@@]13C(=O)C4[C@H](C[C@@H]21)[C@]4(C)[C@H]3O`: the IC50 in the test with HeLa is more than 150 µM. Further, the Activity with Aorta [1] was determined as 92.7%.
`CC1(C)[C@H](O)CC[C@]2(C)[C@@H]1CC[C@@]13C(=O)C4[C@H](C[C@@H]21)[C@]4(C)[C@H]3O` returned an IC50 with HeLa of more than 150 µM. In the test on Aorta [1], this molecule gave an Activity of 90.3%.
Consider `C=C1[C@H]2CC[C@@]34C(=O)C5[C@H](C[C@H]3[C@]2(C)CC[C@@H]1Cl)[C@]5(C)C4=O`, for which the figures for the IC50 in the test on HeLa and in the test on Aorta [2] were more than 150 µM and 9.75 µM, respectively. Besides, the Activity with Aorta [1] came out at 28.5%.
In the same order, the values of `CC1(C)CCC[C@]2(C)[C@H]3C[C@@H]4C5C(=O)[C@]3(CC[C@@H]12)[C@@H](O)[C@]54C` are more than 150 µM, 9.1 µM and 22.1%.
With `C[C@@]12CCC(=O)[C@](C)(CO)[C@H]1CC[C@@]13CC4[C@H](C[C@H]12)[C@]4(C)C3`, the IC50 is 40.4 µM in the test on HeLa and 6.3 µM in the test with Aorta [2]. The same molecule gave an Activity with Aorta [1] of 17%.
`CC1(C)CCC[C@]2(C)[C@@H]1CC[C@@]13C(=O)C4[C@H](C[C@H]12)[C@]4(C)C3=O`: the IC50 turned out to be 118 µM in the test with HeLa and 5.8 µM in the test on Aorta [2]. Besides, the Activity with Aorta [1] is 14.5%.
`CC1(C)C(=O)CC[C@]2(C)[C@H]3C[C@@H]4C5C(=O)[C@]3(CC[C@@H]12)[C@H](I)[C@]54C` displayed an IC50 in the test with HeLa of more than 150 µM. The molecule also displayed an Activity with Aorta [1] of 95.7%.
In the same order, the values of `C[C@@H]1C(=O)[C@]23CC[C@H]4C(C)(C)C(=O)CC[C@]4(C)[C@H]2C[C@@H]1CC3=O` are more than 150 µM and 87.9%.
In the test with HeLa, `CC1=CCC[C@]2(C)[C@@H]1CC[C@@]13C(=O)C4[C@H](C[C@H]12)[C@]4(C)C3=O` yielded an IC50 of 125 µM.
With `CC1(C)[C@H]2CC[C@@]34CC5[C@H](C[C@H]3[C@]2(C)CC[C@@H]1O)[C@]5(C)C4`, the figures for the IC50 with HeLa and with Aorta [2] were 25.3 µM and more than 80 µM, respectively. The molecule further gave an Activity in the test on Aorta [1] of 67.3%.
Take `C[C@]12CCC(=O)[C@@](C)(CO)[C@@H]1CC[C@]13C(=O)C4[C@@H](C[C@@H]12)[C@]4(C)C3=O`: in the test on Aorta [1], the Activity amounted to 93.1%.
On to `CC1(C)C(=O)CC[C@@]2(C)[C@@H]3C[C@@H]4[C@@H]5C[C@@]3(CC[C@@H]12)C[C@@]45C`, for which the values for the IC50 with HeLa and in the test with Aorta [2] were 33.5 µM and more than 80 µM, respectively. The same molecule yielded an Activity in the test with Aorta [1] of 65.6%.
As for `CC[C@@]1(O)C(=O)OCc2c1cc1n(c2=O)Cc2cc3ccccc3nc2-1` [CAMPTOTHECIN], inhibition with HeLa was half-maximal at 0.5 µM (IC50).
On to `C=C[C@@]1(C)CC[C@H]2C(=CC[C@H]3C(C)(C)[C@@H](O)CC[C@]23C)C1` [ISOPIMARANE], for which the values for the IC50 with HeLa and in the test with Aorta [2] were 87.8 µM and 46.2 µM, respectively. This molecule also showed an Activity in the test on Aorta [1] of 54.6%.
In the test with Aorta [1], `C[C@@H]1C[C@@H](O)[C@H]2[C@@](C)(CO)CCC[C@]2(C)[C@@]1(O)CCc1ccoc1` [MARRUBENOL] yielded an Activity of 7.9%. For the same molecule, 10 µM corresponded to half-maximal inhibition with Aorta [2] (IC50).
For `C/C(=C\CO)CCC[C@H](C)CCC[C@H](C)CCCC(C)C` [TRANS-PHYTOL], the IC50 is 46.6 µM with HeLa and more than 80 µM with Aorta [2]. This molecule also displayed an Activity in the test with Aorta [1] of 81.4%.
